Measurements reported in ChEMBL document CHEMBL4715731, “Synthesis, antiarrhythmic activity, and toxicological evaluation of mexiletine analogues” (Eur J Med Chem, 2016).

Legend:
Left cardiac atrium [1] = assay: Antiarrhythmic activity in 50 Hz sinusoidal alternating current-induced guinea pig left atrium arrhythmias model assessed as increase in threshold of ac-arrhythmia at 1 x 10^-5 M measured for every 30 mins relative to control; format: functional, Cavia porcellus; details: dose 1 10^-5M, 0.5 h, at 10 µM
In short: (§1)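 Guinea pig left atria mounted between platinum field electrodes in modified Krebs-Henseleit (pH 7.4, 95% O2–5% CO2, 35 °C), isometric force recorded. 50 Hz sinusoidal AC of rising strength applied; current intensity (mA/cm²) producing extra beats taken as ac-arrhythmia threshold. Stabilized 60 min, then compounds added cumulatively every 30 min.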

Left cardiac atrium [2] = assay: Antiarrhythmic activity in 50 Hz sinusoidal alternating current-induced guinea pig left atrium arrhythmias model assessed as increase in threshold of ac-arrhythmia measured for every 30 mins relative to control; format: functional, tissue-based; details: Cavia porcellus, 0.5 h
Left cardiac atrium [3] = assay: Negative inotropic activity in guinea pig left atrium assessed as decrease in 1 Hz driven developed tension at 1 x 10^-5 M relative to control; format: tissue-based, Cavia porcellus; design: scale not given: the % may be the effect or the level left; details: 10 µM, dose 1 10^-5M
In short: (§2)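 Guinea pig left atria paced at 1 Hz (rectangular pulses 0.6–0.8 ms, […]) in PSS, pH 7.4, 35 °C, 95% O2–5% CO2. Isometric developed tension recorded. Cumulative concentrations 0.01–100 μM in PSS, each added after steady state. Change expressed as percent of control (n = 5–6).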

Left cardiac atrium [4] = assay: Negative inotropic activity in guinea pig left atrium assessed as decrease in 1 Hz driven developed tension; format: tissue-based; details: Cavia porcellus
Right cardiac atrium [5] = assay: Negative inotropic activity in guinea pig spontaneously beating right atrium assessed as decrease in developed tension at 5 x 10^-6 M relative to control; format: ADME, tissue-based, Cavia porcellus; design: scale not given: the % may be the effect or the level left; details: 5 µM, dose 5 10^-6M
In short: (§3)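 Spontaneously beating guinea pig right atria in PSS, pH 7.4, 35 °C, gassed with 95% O2–5% CO2. Isometric recording of rate and developed force. Compounds added cumulatively, 0.01–100 μM, each after steady state. Percent change from control; rate data n = 7–8. EC50 by probit analysis.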

Right cardiac atrium [6] = assay: Negative inotropic activity in guinea pig spontaneously beating right atrium assessed as decrease in developed tension; format: ADME, tissue-based; details: Cavia porcellus
In short: (§4)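 Isometric recording of rate and developed force. Compounds added cumulatively, 0.01–100 μM, each after steady state. Percent change from control; rate data n = 7–8. EC50 by probit analysis.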

Right cardiac atrium [7] = assay: Negative chronotropic activity in guinea pig spontaneously beating right atrium assessed as decrease in atrial rate at 1 x 10^-5 M relative to control; format: ADME, tissue-based, Cavia porcellus; design: scale not given: the % may be the effect or the level left; details: 10 µM, dose 1 10^-5M; in short: as §4
Aorta = assay: Inhibition of calcium-induced contraction in K+-depolarized guinea pig aortic strips at 1 x 10^-4 M relative to control; format: tissue-based; details: Cavia porcellus, dose 1 10^-4M
In short: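 Helicoidal guinea pig aortic strips at 1 g resting force in PSS at 35 °C, contracted with 80 mM KCl (K+ replacing Na+). At plateau (about 45 min), compounds added cumulatively, 0.1–100 μM.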

Ileum [8] = assay: Inhibition of calcium-induced contraction in K+-depolarized guinea pig longitudinal smooth muscle at 5 x 10^-5 M relative to control; format: tissue-based; details: Cavia porcellus, dose 5 10^-5M
Ileum [9] = assay: Inhibition of calcium-induced contraction in K+-depolarized guinea pig longitudinal smooth muscle; format: tissue-based; details: Cavia porcellus
[10] = Toxicity in mouse assessed as motor coordination impairment by measuring number of falls from rotarod at 25 mg/kg, ip measured after 30 mins by rotarod test; format: organism-based; details: in vivo, 0.5 h
[11] = Toxicity in mouse assessed as motor coordination impairment by measuring number of falls from rotarod at 25 mg/kg, ip measured after 45 mins by rotarod test; format: organism-based; details: in vivo
[12] = Toxicity in mouse assessed as motor coordination impairment by measuring number of falls from rotarod at 25 mg/kg, ip measured after 60 mins by rotarod test; format: organism-based; details: in vivo, 1 h
[13] = Toxicity in mouse assessed as motor coordination impairment by measuring number of falls from rotarod at 50 mg/kg, ip measured after 30 mins by rotarod test; format: organism-based; details: in vivo, 0.5 h
[14] = Toxicity in mouse assessed as motor coordination impairment by measuring number of falls from rotarod at 50 mg/kg, ip measured after 45 mins by rotarod test; format: organism-based; details: in vivo
[15] = Toxicity in mouse assessed as motor coordination impairment by measuring number of falls from rotarod at 50 mg/kg, ip measured after 60 mins by rotarod test; format: organism-based; details: in vivo, 1 h
HepG2 [16] = assay: Cytotoxicity against human HepG2 cells at EC50 concentration incubated for 2 hrs by MTT assay; format: cell-based; details: hepg2, 2 h
In short: (§5)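 HepG2 cells in DMEM with 10% FBS at 37 °C, 5% CO2, grown to 70% confluence. 10^4 cells/well treated in serum-free medium for 2 h. MTT at 0.5 mg/mL for 2 h, formazan dissolved in DMSO, absorbance read at 570 nm. Viability as percent of control MTT reduction; sextuplicate, repeated twice.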

HepG2 [17] = assay: Cytotoxicity against human HepG2 cells at 10 times of EC50 concentration incubated for 2 hrs by MTT assay; format: cell-based; details: hepg2, 2 h; in short: as §5
[18] = Binding affinity to P-gp in dog MDCK-MDR1 cells using calcein-AM as substrate at 100 uM after 30 mins by fluorescence analysis; format: ADME, cell-based, Canis lupus familiaris; details: mdck-mdr1, 0.5 h
In short: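 MDCK-MDR1 cells, 50,000/well, grown to confluence overnight. Compounds in medium incubated 30 min at 37 °C. Calcein-AM then added at 2.5 μM final for 30 min. Cells washed with ice-cold PBS; fluorescence read at 485/535 nm against untreated basal level.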

Left cardiac atrium [19] = assay: Antiarrhythmic activity in 50 Hz sinusoidal alternating current-induced guinea pig left atrium arrhythmias model assessed as increase in threshold of ac-arrhythmia at 1 x 10^-4 M measured for every 30 mins relative to control; format: functional, Cavia porcellus; details: dose 1 10^-4M, 0.5 h, at 100 µM; in short: as §1
Left cardiac atrium [20] = assay: Negative inotropic activity in guinea pig left atrium assessed as decrease in 1 Hz driven developed tension at 1x 10^-4 M relative to control; format: ADME, tissue-based, Cavia porcellus; design: scale not given: the % may be the effect or the level left; details: 100 µM, dose 1 10^-4M; in short: as §2
Right cardiac atrium [21] = assay: Negative chronotropic activity in guinea pig spontaneously beating right atrium assessed as decrease in atrial rate at 1 x 10^-4 M relative to control; format: ADME, tissue-based, Cavia porcellus; design: scale not given: the % may be the effect or the level left; details: 100 µM, dose 1 10^-4M; in short: as §3
Right cardiac atrium [22] = assay: Negative chronotropic activity in guinea pig spontaneously beating right atrium assessed as decrease in atrial rate; format: tissue-based; details: Cavia porcellus; in short: as §3
Ileum [23] = assay: Inhibition of calcium-induced contraction in K+-depolarized guinea pig longitudinal smooth muscle at 1 x 10^-4 M relative to control; format: tissue-based; details: Cavia porcellus, dose 1 10^-4M
Left cardiac atrium [24] = assay: Negative inotropic activity in guinea pig left atrium assessed as decrease in 1 Hz driven developed tension at 1 x 10^-7 M relative to control; format: ADME, tissue-based, Cavia porcellus; design: scale not given: the % may be the effect or the level left; details: 0.1 µM, dose 1 10^-7M; in short: as §2
Ileum [25] = assay: Inhibition of calcium-induced contraction in K+-depolarized guinea pig longitudinal smooth muscle at 1 x 10^-5 M relative to control; format: tissue-based; details: Cavia porcellus, dose 1 10^-5M
[26] = Binding affinity to P-gp in dog MDCK-MDR1 cells using calcein-AM as substrate after 30 mins by fluorescence analysis; format: ADME, cell-based; details: Canis lupus familiaris, MDCK-MDR1, 0.5 h
Left cardiac atrium [27] = assay: Potency index, ratio of mexiletine EC50 to test compound EC50 for antiarrhythmic activity in guinea pig left atrium model of current induced arrhythmias assessed as increase in threshold of ac-arrhythmia; format: functional, Cavia porcellus
Left cardiac atrium [28] = assay: Potency index, ratio of mexiletine EC50 to test compound EC50 for negative inotropic activity in guinea pig left atrium assessed as decrease in developed tension; format: ADME, tissue-based, Cavia porcellus

Activity (Left cardiac atrium [3])	EC50 (Left cardiac atrium [4])	Activity (Right cardiac atrium [5])	EC50 (Right cardiac atrium [6])	Activity (Right cardiac atrium [7])	IC50 (Ileum [9])	Activity [18]	EC50 (Right cardiac atrium [22])	Structure (SMILES)	Activity (Left cardiac atrium [1])	EC50 (Left cardiac atrium [2])	inhibition at 100 µM (Aorta)	Activity [10]	Activity [11]	Activity [12]	Activity [13]	Activity [14]	Activity [15]	Activity (HepG2 [16])	Activity (HepG2 [17])	Activity (Left cardiac atrium [19])	other results
92%	42 nM	77%	1020 nM	7%	10700 nM	Not Active		Cc1cccc(C)c1OCC(N)C(C)(C)C.Cl (stereo not given)	71%	2110 nM	38%	2.7	1.7	0.8	3.1	1.8	1.2	Non-Toxic	Non-Toxic		inhibition at 50 µM (Ileum [8]): 73%
	21 nM				19600 nM	Not Active	13100 nM	Cc1cccc(C)c1OCC(N)C(C)C.Cl (stereo not given)		18400 nM	11%	2.6	2.2	1.1	3	2.1	1	Non-Toxic	Non-Toxic	145%	Activity (Left cardiac atrium [20]): 84%; Activity (Right cardiac atrium [21]): 55%; inhibition at 100 µM (Ileum [23]): 88%
	12 nM	57%	66 nM	24%	3600 nM			Cc1cccc(C)c1OCC(N)Cc1ccccc1.Cl (stereo not given)	169%	4360 nM	33%	2.9	1.9	1.2	4.4	3.5	1.3	Non-Toxic	Non-Toxic		Activity (Left cardiac atrium [24]): 79%; inhibition at 10 µM (Ileum [25]): 73%; EC50 [26]: 8400 nM; Ratio EC50 (Left cardiac atrium [27]): 2.7; Ratio EC50 (Left cardiac atrium [28]): 4
90%	45 nM					Not Active	14 nM	Cc1cccc(C)c1OCC(C)N.Cl (stereo not given) [MEXILETINE HYDROCHLORIDE]		11600 nM	5%	1.3	0.8		3.8	3.5				64%	inhibition at 100 µM (Ileum [23]): 81%
